10 compounds from BindingDB's records for doi:10.1021/acs.jmedchem.9b01065 (Colorado State University, 2019) can be followed below.

For assay [1], the target named is T1, DNA topoisomerase 2-alpha (Homo sapiens, UniProt P11388). Kind of assay: Inhibition of topoisomerase 2alpha in human SW620 organoids transfected with EcadPro-RFP reporter assessed as reversion of epithelial-mesenchymal transition by measuring increase in E-cadherin expression after 72 hrs by Hoechst 33342 staining based mCherryRFP reporter gene assay. In outline:
(§1)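 SW620 cells stably carrying VimPro-GFP or EcadPro-mCherry (puromycin selected) grown as organoids and dosed 72 h. Stained with 16 μM Hoechst 33342 for 1 h and imaged as 15 z-layers, 26.5 μm apart. Nuclei segmented and GFP- or mCherry-positive cells counted above background thresholds. Percent positive cells normalised to DMSO.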

In assay [2] the target is T1, DNA topoisomerase 2-alpha. Kind of assay: Inhibition of topoisomerase 2alpha in human SW620 organoids transfected with VimPro-GFP reporter assessed as reversion of epithelial-mesenchymal transition by measuring reduction in vimentin expression after 72 hrs by Hoechst 33342 staining based GFP reporter gene assay. In outline: as §1
(In general: In a reporter assay the amount or activity of a reporter protein is the signal.)

pEC50: −log10 of the molar value.

T1 sequence (P11388 whole entry): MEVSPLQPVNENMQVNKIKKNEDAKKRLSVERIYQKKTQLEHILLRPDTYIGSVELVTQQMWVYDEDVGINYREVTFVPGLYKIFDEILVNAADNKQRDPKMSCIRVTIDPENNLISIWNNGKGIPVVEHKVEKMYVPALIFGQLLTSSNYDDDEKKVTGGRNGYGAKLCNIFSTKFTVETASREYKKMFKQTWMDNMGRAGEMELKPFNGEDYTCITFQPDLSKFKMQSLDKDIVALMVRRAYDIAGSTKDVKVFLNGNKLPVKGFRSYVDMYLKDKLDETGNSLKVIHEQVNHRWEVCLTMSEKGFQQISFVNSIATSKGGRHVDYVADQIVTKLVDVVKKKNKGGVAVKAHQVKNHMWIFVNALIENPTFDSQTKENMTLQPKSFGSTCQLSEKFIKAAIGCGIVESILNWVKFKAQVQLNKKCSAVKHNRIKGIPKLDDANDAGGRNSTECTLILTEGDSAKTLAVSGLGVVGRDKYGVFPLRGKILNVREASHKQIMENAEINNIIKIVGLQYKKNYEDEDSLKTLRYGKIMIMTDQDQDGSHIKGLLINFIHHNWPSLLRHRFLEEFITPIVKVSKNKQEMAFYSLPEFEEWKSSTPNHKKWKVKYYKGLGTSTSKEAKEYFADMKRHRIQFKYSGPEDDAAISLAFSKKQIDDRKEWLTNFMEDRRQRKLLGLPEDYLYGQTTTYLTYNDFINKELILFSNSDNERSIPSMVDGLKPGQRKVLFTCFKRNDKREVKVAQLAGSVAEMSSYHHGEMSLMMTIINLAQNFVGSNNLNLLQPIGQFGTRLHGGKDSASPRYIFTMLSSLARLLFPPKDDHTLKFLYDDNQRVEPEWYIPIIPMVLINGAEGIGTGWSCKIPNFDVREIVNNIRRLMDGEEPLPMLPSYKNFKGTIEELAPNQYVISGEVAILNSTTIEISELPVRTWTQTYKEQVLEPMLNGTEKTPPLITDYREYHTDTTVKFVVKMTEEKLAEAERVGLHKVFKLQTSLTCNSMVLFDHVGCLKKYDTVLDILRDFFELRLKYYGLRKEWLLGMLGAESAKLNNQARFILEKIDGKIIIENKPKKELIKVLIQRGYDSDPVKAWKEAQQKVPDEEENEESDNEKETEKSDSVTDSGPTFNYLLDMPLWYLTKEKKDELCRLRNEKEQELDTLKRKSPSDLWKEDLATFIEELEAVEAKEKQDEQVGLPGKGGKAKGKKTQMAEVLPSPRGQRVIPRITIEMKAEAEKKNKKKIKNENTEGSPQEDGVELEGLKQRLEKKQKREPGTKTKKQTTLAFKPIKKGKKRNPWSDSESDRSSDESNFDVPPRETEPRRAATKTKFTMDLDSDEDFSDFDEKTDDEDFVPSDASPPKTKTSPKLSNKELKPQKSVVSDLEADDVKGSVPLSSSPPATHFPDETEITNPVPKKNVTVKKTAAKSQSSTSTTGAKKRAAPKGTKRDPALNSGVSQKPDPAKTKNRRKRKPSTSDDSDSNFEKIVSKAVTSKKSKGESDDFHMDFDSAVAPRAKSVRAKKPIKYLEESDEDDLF

In general, pEC50 refers to the negative decadic logarithm of the EC50, by convention in mol/L. Turning to `COc1cc(NC(C)=O)c(O)c2nccc(-c3ccccc3NC(=O)c3ccccc3)c12`, the figures for the pEC50 in assay [1] and in assay [2] were 5.05 and 5.40, respectively.
For the compound `CC(C)(C)C(=O)Nc1ccc2c(-c3ccccc3)ccnc2c1O`, the negative logarithm of the EC50 (pEC50) in assay [1] was 5.51; in assay [2] it was 5.33.
On the same counts, the results for `CC(=O)Nc1ccc2c(-c3cc4ccccc4o3)ccnc2c1O` are 5.27 and 5.46.
On the same counts, the results for `CC(=O)Nc1ccc2c(-c3ccoc3)ccnc2c1O` are 5.47 and 5.77.
With `CC(=O)Nc1ccc2c(-c3cccs3)ccnc2c1O`, the pEC50 in assay [1] is 5.96; in assay [2], 5.92.
The matching figures for `O=C(CCN1CCOCC1)Nc1ccc2c(-c3cc4ccccc4o3)ccnc2c1O`: 5.52 and 5.62.
On the same counts, the results for `O=C(CN1CCOCC1)Nc1ccc2c(-c3cc4ccccc4o3)ccnc2c1O` are 5.48 and 6.00.
`CC(=O)Nc1ccc(-c2ccnc3c(O)c(NC(C)=O)ccc23)cc1`: the pEC50 in assay [1] was 5.26; in assay [2] it was 5.02.
As to `O=C(CCN1CCOCC1)Nc1ccc2c(-c3cc(F)ccc3O)ccnc2c1O`, the negative-log EC50 (pEC50) in assay [1] is 5.92; in assay [2] it was 5.72.
The matching figures for `CC(=O)Nc1ccc2c(-c3cc(F)ccc3O)ccnc2c1O`: 5.80 and 5.92.
